Screening data (PubChem)
CDK5 p35 inh = CDK5/p35 (human) kinase inhibition; 0.01% of 330,000 active; Q00535+Q15078; Recombinant CDK5/p35, ADP-Glo luminescence, 60 min; AID 488839; inhibition, % at 10 µM;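 active = highest replicate inhibition of at least 50% and at least 75% of replicates reaching 50%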;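 note: plate controls were DMSO neutral control for no effect and GW8510 at 10 µM for full effect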
Dyrk1A ADPGlo = blocks rat Dyrk1A kinase activity | 0.43% of 310,000 active | Q63470 | ADP-Glo luminescence, NFATc1 peptide | inhibition, % at 12.5 µM | AID 504441; in the data active = inhibition above about 50%;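 note: plate controls were vehicle with enzyme for no effect and no enzyme for full effect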
GSK3B inh = human GSK3beta kinase inhibition | AID 2097 | activity score (negative = inhibition), % at 10 µM | 0.038% of 300,000 active | P49841 | GST-GSK3beta kinase, ADP-Glo luminescence, 60 min; stronger effect = lower value;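 active = more than half of replicate wells score below -50%, meaning over 50% inhibition versus plate controls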;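 note: 0% = median DMSO wells and -100% = median GW8510 positive control wells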
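Test system: GST-tagged human GSK3beta kinase, cell-free; evaluation: activity score scaled between in-plate DMSO and GW8510 controls; measured by: ADP-Glo luminescence; incubation: 60 min reaction, RT; benchmarks: DMSO and 20 µM GW8510; reagent: peptide substrate plus 25 µM ATP (final); medium: Tris/MgCl2 kinase buffer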
GSK3A inh = blocks human GSK-3 alpha kinase | ADP-Glo luminescence, 60 min | inhibition, % at 10 µM | 0.1% of 320,000 active | AID 2650;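 active = more than half of replicates show inhibition above 20%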;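 note: GST-tagged GSK-3 alpha with peptide substrate and 25 µM ATP; 0% = DMSO neutral wells and 100% = GW8510 positive control wells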
STK33 inh = human STK33 kinase inhibition; 0.073% of 320,000 active; Q9BYT3; inhibition, % at 10 µM; purified STK33, MBP phosphorylation, ADP-Glo luminescence;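 active = inhibition at or above 25%, using the most active replicate where run in duplicate; inactive = inhibition below 25%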
Target sequence (Q9BYT3 whole entry, looked up): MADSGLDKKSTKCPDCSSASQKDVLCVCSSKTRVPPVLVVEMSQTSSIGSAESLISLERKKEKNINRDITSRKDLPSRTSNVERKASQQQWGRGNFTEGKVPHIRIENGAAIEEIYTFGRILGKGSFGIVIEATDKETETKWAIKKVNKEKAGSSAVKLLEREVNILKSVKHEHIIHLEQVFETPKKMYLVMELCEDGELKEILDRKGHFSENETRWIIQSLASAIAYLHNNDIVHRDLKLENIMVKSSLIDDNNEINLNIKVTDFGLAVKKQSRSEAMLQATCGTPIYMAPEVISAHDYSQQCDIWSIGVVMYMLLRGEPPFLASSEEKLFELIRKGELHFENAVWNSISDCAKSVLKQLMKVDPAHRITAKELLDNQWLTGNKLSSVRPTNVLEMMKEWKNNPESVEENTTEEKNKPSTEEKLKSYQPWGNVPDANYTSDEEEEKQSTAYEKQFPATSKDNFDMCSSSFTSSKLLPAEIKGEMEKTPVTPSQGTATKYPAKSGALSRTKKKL
The depositor's hits bear a star; . = no result given. Shown is part of a subset that was picked to be rich in hits.

SMILES	CDK5 p35 inh	Dyrk1A ADPGlo	GSK3B inh	GSK3A inh	STK33 inh
O=c1c(OC2OC(CO)C(O)C(O)C2OC2OC(CO)C(O)C(O)C2O)c(-c2ccc(O)cc2)oc2cc(O)cc(O)c12 (centres undefined)	1	23	.	-2	3
COC1=C/C(=C/c2c(N)n3c(nc2=O)sc2cc(S(C)(=O)=O)ccc23)C=CC1=O	1	15	-5	9	9
CCCn1c(NC(=O)c2cccc(S(=O)(=O)N3CCCC3)c2)nc2ccccc21	33	35	1	0	44*
COc1ccc2sc(-c3ccc(S(C)(=O)=O)cc3)c(C#CCO)c2c1	0	15	.	1	0
Cc1cccc(CSc2ccc3nnc(-c4cccs4)n3n2)c1	0	-1	3	.	-1
O=C(O)c1ccc(NC(=O)c2cccc(C(=O)Nc3ccc(C(=O)O)cc3)n2)cc1	-1	38	0	8	34*
CN(Cc1c(C(=O)N/N=C/c2ccc(O)cc2)nnn1-c1nonc1N)C1CCCCC1	0	41	0	60*	-1
CCSc1ccc2nnc(-c3cccs3)n2n1	2	.	-53*	44	8
COc1ccccc1C(=O)O/N=C(\N)c1ccccn1	2	.	-1	-1	1
COc1ccc(-c2ncncc2-c2ccc(OC)c(OC)c2)c(O)c1	3	21	3	52*	0
Cc1occc1C(=O)N/N=C/c1ccc(N(C)C)cc1	29	44	-27	30	29*
Nc1nonc1-n1nnc(C(=O)N/N=C/c2cccc(Cl)c2Cl)c1CN1CCCC1	-1	-5	.	22	0
CN(C)S(=O)(=O)c1cccc(NC(=O)CO/N=C(\N)c2ccccc2)c1	0	2	-4	1	-2
CCN1C(=O)CC(c2ccccc2)N(C2CCCC2)c2nc(Nc3ccc(C(=O)NC4CCN(C)CC4)cc3OC)ncc21 (centres undefined)	2	45	.	6	47*
COc1ccc(-c2nn(-c3ccccc3)cc2/C=N/O)cc1OC	4	40	-56*	73*	3
COc1ccc(C(=O)O/N=C(\N)c2ccccn2)cc1	47	47	-40	51*	37*
N#Cc1c(Cl)nc(-c2ccncc2)nc1-c1ccccc1	1	-8	-62*	75*	10
c1ccc(CN2CCC3CC2c2cc(N4CCOCC4)ccc23)cc1 (centres undefined)	0	.	.	.	.
C#CCOCCOCCOCCNc1nc(N2CCN(C(=O)CCCCCCCCCCNC(=O)[C@H](CCCN=C(N)N)n3cc(C[C@@H](C)CC)nn3)CC2)nc(N2CCN(C(=O)CCCCCCCCCCNC(=O)[C@@H]([C@H](C)CC)n3cc(CCCCCN)nn3)CC2)n1	.	.	.	15	27*
CCOC(=O)c1cc2c(ccn2-c2ccc(F)cc2)n1CC(=O)N(CC)CC	0	-4	2	0	-1
CCn1c(SCC(=O)Nc2ccc(Br)cn2)nnc1C1CC1	0	4	-52*	23	1
COc1cc(N=Nc2cccc(S(N)(=O)=O)c2)c2ccccc2c1N	10	58*	-3	4	4
CCc1cc(C(=O)Nc2nc(-c3ccccn3)cs2)sc1C	-1	.	.	-3	0
C[C@@H]1O[C@@H](Oc2c(-c3cc(O)c(O)c(O)c3)oc3cc(O)cc(O)c3c2=O)[C@H](O)[C@H](O)[C@H]1O	0	13	-26	2	3
Oc1ccccc1/C=N/n1c(COc2ccccc2)n[nH]c1=S	13	33	1	0	0
SMILES	CDK5 p35 inh	Dyrk1A ADPGlo	GSK3B inh	GSK3A inh	STK33 inh
CCn1c2ccc(/C(C)=N\O)cc2c2cc(/C(C)=N\O)ccc21	0	2	1	2	37*
CC(C)CCNc1nc(N)c([N+](=O)[O-])c(NCC2CCCO2)n1 (centres undefined)	0	35	-42	73*	4
CC(/C=N/NC(=O)c1nnn(-c2nonc2N)c1CN(C)C)=C\c1ccco1	1	-4	-5	50*	0
CC(Sc1ccc2nnc(-c3ccc(F)cc3)n2n1)C(=O)O (centres undefined)	0	49	-38	51*	6
Cc1ccc(NC(=O)COc2nsnc2N2CCOCC2)cc1Cl	0	1	1	-2	0
COc1cccc(NC(=O)COC(=O)CCSc2ccccc2)c1	-1	.	.	-1	0
C#CCOCCOCCOCCNc1nc(N2CCN(C(=O)CCCCCCCCCCNC(=O)[C@H](CCCCN)n3cc(C[C@@H](C)CC)nn3)CC2)nc(N2CCN(C(=O)CCCCCCCCCCNC(=O)[C@H](CCCN=C(N)N)n3cc(C[C@@H](C)CC)nn3)CC2)n1	6	27	.	13	29*
Nc1nonc1-n1nnc(C(=O)N/N=C/c2ccccc2Cl)c1CN1CCOCC1	-1	5	-2	50*	0
O=C(O)c1ccc(Nc2nc(-c3cccnc3)nc3ccccc23)cc1	.	.	2	61*	7
c1cncc(C2Nc3ccccc3-c3nc4ccccc4n32)c1 (centres undefined)	3	26	-1	10	39*
O=C(COC(=O)C1CC2CCCC(C1)C2=O)Nc1ccccc1 (centres undefined)	-1	-6	.	.	.
Cc1ccc(NC(=O)c2cccc(C(=O)Nc3ccc(C)cc3C(=O)O)c2)c(C(=O)O)c1	0	-1	10	-3	37*
O=C(CCS(=O)(=O)c1ccccc1)N(CCCN1CCOCC1)c1nc2ccc(F)cc2s1	0	-1	0	-36	-2
CC(=O)N1CCc2c(sc(NC(=O)CN3C(=O)c4ccccc4C3=O)c2C(N)=O)C1	12	39	-52*	39	1
Cc1ccc(C(=O)O/N=C(\N)c2ccccn2)c(C)c1	51*	47	-28	-1	0
COc1cc(/C=C/C(=O)O)ccc1O	-1	48	-2	2	7
COc1ccc2occ(C(=O)c3cccs3)c2c1	-1	39	-41	59*	4
Nc1cccc(-c2c[nH]c3ncc(-c4cccnc4)cc23)c1	10	77*	.	.	.
CCCN(CCC)Cc1c(C(=O)N/N=C/c2ccncc2)nnn1-c1nonc1N	-2	4	-45	74*	0
O=C(NC1CCCCCC1)C1CCN(S(=O)(=O)c2cnc[nH]2)CC1	0	.	0	-2	-2
Cc1ccc(S(=O)(=O)N2CCCC(C(=O)NCCC(C)C)C2)cc1 (centres undefined)	0	-2	-6	4	1
Cc1ccccc1C(=O)O/N=C(\N)c1ccccc1	12	55*	-13	15	14
Cn1c(SCC(=O)Nc2ccc(Cl)cn2)nnc1C1CC1	0	9	-30	51*	-1
Cc1ccc(NS(=O)(=O)c2ccc(C(=O)N3CCCC(C(F)(F)F)C3)cc2)cc1 (centres undefined)	1	2	1	-1	0
COc1ccc([C@@H]2CC(=O)c3c(O)cc(O[C@@H]4OC(CO[C@@H]5OC(C)[C@H](O)[C@H](O)C5O)[C@@H](O)[C@@H](O)C4O)cc3O2)cc1O (some centres undefined)	1	12	1	0	0
O=C(Nc1ccsc1C(=O)NC1CC1)c1ccccc1	0	35	-34	64*	8
Cc1onc(-c2ccccc2)c1C(=O)NNC(=S)NC(=O)c1ccc2c(c1)OCO2	-8	-7	0	0	-1
